Active and inactive are the calls of the source. No cut-off for these calls is given here.
What was measured:
[1] = target: T1, Inhibitor of nuclear factor kappa-B kinase subunit beta (Homo sapiens, UniProt O14920); test: Inhibition of IKK-beta using TMB substrate after 15 mins by spectrophotometer analysis
T1 sequence (O14920 whole entry): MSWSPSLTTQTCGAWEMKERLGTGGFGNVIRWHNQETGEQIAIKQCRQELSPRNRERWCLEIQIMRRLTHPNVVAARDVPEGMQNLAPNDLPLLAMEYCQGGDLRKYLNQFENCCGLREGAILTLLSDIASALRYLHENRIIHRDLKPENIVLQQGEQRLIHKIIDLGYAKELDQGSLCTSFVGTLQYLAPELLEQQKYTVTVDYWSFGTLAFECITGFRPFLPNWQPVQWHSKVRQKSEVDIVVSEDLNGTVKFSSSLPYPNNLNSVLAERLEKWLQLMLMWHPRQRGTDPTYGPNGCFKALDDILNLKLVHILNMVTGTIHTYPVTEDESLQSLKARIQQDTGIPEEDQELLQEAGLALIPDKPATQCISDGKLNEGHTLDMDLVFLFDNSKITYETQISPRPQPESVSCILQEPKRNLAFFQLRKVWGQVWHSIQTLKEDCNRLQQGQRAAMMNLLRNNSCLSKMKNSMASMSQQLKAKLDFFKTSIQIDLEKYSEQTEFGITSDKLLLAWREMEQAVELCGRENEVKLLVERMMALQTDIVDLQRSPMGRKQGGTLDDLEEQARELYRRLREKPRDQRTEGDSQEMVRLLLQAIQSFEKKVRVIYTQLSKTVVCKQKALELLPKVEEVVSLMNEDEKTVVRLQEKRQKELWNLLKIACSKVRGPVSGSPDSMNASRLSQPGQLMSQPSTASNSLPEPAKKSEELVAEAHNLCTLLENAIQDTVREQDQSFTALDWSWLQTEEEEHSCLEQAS
Outline: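 Kit-supplied IKKβ (50 ng in 4× reaction cocktail) preincubated with test sample 5 min at room temperature. 2× ATP/biotinylated substrate peptide cocktail added, 30 min at room temperature, stopped with 50 mM EDTA pH 8. Product captured on streptavidin plate, probed with anti-phospho-IκBα (Ser32) then HRP anti-rabbit IgG. TMB developed 15 min, read at 450 nm.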

A549 [2] = test: Antiproliferative activity against human A549 cells after 24 hrs by MTT assay; type: functional, cell-based; conditions: A549, 24 h
Outline: (§1)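 Test agents diluted in culture medium, 24 h exposure. Viability read colorimetrically by MTT; vitality index (%) = A_treatment/A_control × 100; IC50 reported.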

U-251 [3] = test: Antiproliferative activity against human U251 cells after 24 hrs by MTT assay; type: functional, cell-based; conditions: U-251, 24 h; outline: as §1
U-251 [4] = test: Induction of apoptosis in human U251 cells assessed as morphological changes at 4 to 64 uM after 24 hrs by inverted light microscopic analysis; type: functional, cell-based
Outline: (§2)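 U251 cells in DMEM with 10% fetal calf serum under 5% CO2, exposed to compound for 24 h. Cell shape (rounding, shrinkage) inspected and photographed under an inverted light microscope at 200×, compared against untreated cells.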

U-251 [5] = test: Induction of apoptosis in human U251 cells assessed as appearance of nuclear condensation and apoptotic bodies at 4 to 64 uM after 24 hrs by DAPI staining; type: functional, cell-based
Outline: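 Treated U251 cells stained with DAPI and examined by fluorescence microscopy at 400× for bright condensed nuclei and apoptotic bodies.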

U-251 [6] = test: Induction of apoptosis in human U251 cells assessed as increase in early and median apoptotic cells at 4 to 16 uM after 24 hrs using Annexin V/propidium iodide staining by flow cytometry; type: functional
Outline: (§3)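 U251 cells (DMEM, 10% fetal calf serum, 5% CO2) treated 24 h, washed with PBS and resuspended in binding buffer (pH 7.5, 10 mM HEPES, 2.5 mM CaCl2, 140 mM NaCl). Stained with Annexin V-FITC then PI for 10 min in the dark at room temperature, then analysed by flow cytometry. Lower-right quadrant counted as early/median apoptotic; upper-right as late apoptotic/necrotic.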

U-251 [7] = test: Induction of apoptosis in human U251 cells assessed as increase in late apoptotic and necrotic cells at 4 to 16 uM after 24 hrs using Annexin V/propidium iodide staining by flow cytometry; type: functional; outline: as §3
A549 [8] = test: Inhibition of NF-kappaB activation in human A549 cells assessed as inhibition of TNFalpha/IFNgamma/IL-1beta-induced NF-kappaB nuclear translocation treated 2 hrs before TNFalpha/IFNgamma/IL-1beta stimulation measured after 30 mins; type: cell-based
Outline: (§4)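 A549 cells plated at 9000 per well, serum-starved 18 h, then given compound at graded concentrations for 2 h at 37 °C. Stimulated 30 min at 37 °C with TNFα 50 ng/mL, IFN-γ 100 U/mL and IL-1β 100 U/mL. Fixed, permeabilised and immunostained for NF-κB. High-content imaging read-out was the nuclear/cytoplasmic NF-κB fluorescence ratio, taken as the translocation inhibition rate.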

A549 [9] = test: Inhibition of NF-kappaB activation in human A549 cells assessed as inhibition of TNFalpha/IFNgamma/IL-1beta-induced NF-kappaB nuclear translocation at 5 uM treated 2 hrs before TNFalpha/IFNgamma/IL-1beta stimulation measured after 30 mins; type: cell-based; outline: as §4
A549 [10] = test: Inhibition of NF-kappaB activation in human A549 cells assessed as inhibition of TNFalpha-induced p65 nuclear translocation treated 4 hrs before TNFalpha stimulation measured after 30 mins by Western blotting; type: cell-based
Outline: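 A549 cells either untreated or pretreated with compound for 4 h at 37 °C, then given TNFα 50 ng/mL for 30 min. Cytoplasmic and nuclear extracts were western-blotted for p65, with β-actin (cytoplasm) and histone (nucleus) as loading controls.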

[11] = target: T2, NF-kappa-B inhibitor alpha (Homo sapiens) (UniProt P25963); test: Inhibition of TNF-alpha-induced IkappaBalpha degradation in human A549 cells at 4 to 8 uM treated 4 hrs before TNFalpha stimulation measured after 30 mins by Western blotting; type: cell-based
T2 sequence (whole entry): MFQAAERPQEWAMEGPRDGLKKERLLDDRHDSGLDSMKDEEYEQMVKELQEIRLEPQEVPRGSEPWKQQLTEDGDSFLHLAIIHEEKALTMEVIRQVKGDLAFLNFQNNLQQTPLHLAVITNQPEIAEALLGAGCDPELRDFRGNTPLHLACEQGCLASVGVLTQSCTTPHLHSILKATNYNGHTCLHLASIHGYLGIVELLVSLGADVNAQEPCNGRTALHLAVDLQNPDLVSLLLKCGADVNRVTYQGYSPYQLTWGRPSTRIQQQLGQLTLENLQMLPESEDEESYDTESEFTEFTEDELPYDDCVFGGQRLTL
Outline: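 A549 cells incubated 4 h with 4 or 8 μM compound, then exposed to TNF 0.1 ng/mL for various times. Cytoplasmic IκBα was followed by western blot.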

[12] = target: T2, NF-kappa-B inhibitor alpha (Homo sapiens); test: Inhibition of TNF-alpha-induced IkappaBalpha phosphorylation in human A549 cells at 4 to 8 uM treated 4 hrs before TNFalpha stimulation measured after 30 mins by Western blotting; type: cell-based
U-251 [13] = test: Induction of apoptosis in human U251 cells assessed as morphological changes at 8 uM after 24 hrs by inverted light microscopic analysis; type: functional, cell-based; outline: as §2

SMILES	IC50 [1] [µM]	IC50 (A549 [2]) [µM]	IC50 (U-251 [3]) [µM]	further results
CC(C)=CC[C@@]12OC(C)(C)[C@@H]3C[C@@H](C=C4C(=O)c5c(O)cc(O)cc5O[C@]431)C2=O	3.52	2.67	7.32	Activity (U-251 [4]): Active; Activity (U-251 [5]): Active; Activity (U-251 [6]): 58.21%; Activity (U-251 [7]): 34.24%
CC(C)=CC[C@@]12OC(C)(C)[C@@H]3C[C@@H](C=C4C(=O)c5ccccc5O[C@]431)C2=O	24.2	1.93	18.7	
CC(C)=CCc1c(O)cc(O)c2c(=O)c3ccccc3oc12	13.1	34.9	46.8	
CC(C)=CC[C@@]12OC(C)(C)[C@@H]3C[C@@H](C=C4C(=O)CC(C)O[C@]431)C2=O (stereo partly drawn)	40.3	60.3	82.4	
CC(C)=CCc1c(O)cc2c(c1O)C(=O)C1=C[C@@H]3C[C@H]4C(C)(C)O[C@@](CC=C(C)C)(C3=O)[C@@]14O2	10.8	14.4	22.4	
CC(C)=CC[C@@]12OC(C)(C)[C@@H]3C[C@@H](C=C4C(=O)c5c(O)cccc5O[C@]431)C2=O	8.17	0.7	9.05	
CC(C)=CCC[C@]1(C)C=Cc2c(O)c3c(c(CC=C(C)C)c2O1)O[C@]12C(=C[C@@H]4C[C@H]1C(C)(C)O[C@@]2(C/C=C(/C)C(=O)O)C4=O)C3=O [GAMBOGIC ACID]	3.07	1.1	2.56	inhibition (A549 [8]): Dose-dependent effect; inhibition (A549 [9]): 50.2%; inhibition (A549 [10]): Dose-dependent effect; inhibition [11]: Active; inhibition [12]: Active; Activity (U-251 [13]): Active
CC(C)=CCc1cc(C2=CC(=O)C3=C[C@@H]4C[C@H]5C(C)(C)O[C@@](CC=C(C)C)(C4=O)[C@@]35O2)ccc1O	25.3	15.5	18.7	
O=c1cc(-c2ccccc2)oc2c(O)c(O)ccc12 [7,8-DIHYDROXYFLAVONE]	9.82	37.2	50.1	
CC(C)=CC[C@@]12OC(C)(C)[C@@H]3C[C@@H](C=C4C(=O)C=C(c5ccccc5)O[C@]431)C2=O	41.7	27.5	40.2	
CC(C)=CCc1c(O)cc(O)c2c1O[C@]13C(=C[C@@H]4C[C@H]1C(C)(C)O[C@@]3(CC=C(C)C)C4=O)C2=O	6.6	3.58	8.57	
